The values below come from ChEMBL document CHEMBL4049419, “Structure-Based Discovery of New Antagonist and Biased Agonist Chemotypes for the Kappa Opioid Receptor” (J Med Chem, 2017).

The term pKi denotes the Ki on a negative log10 scale, so that one unit is a factor of ten. One may read the inhibition as the drop in the measured response relative to a control, in per cent. What is called pIC50 is −log10 of the IC50, conventionally taken in molar units.

Structures are written as SMILES. pIC50, pKi: −log10 of the molar value. Activity calls are given as the source filed them. No cut-off for these calls is given here.

The target in test [1] is T1, Kappa-type opioid receptor (Homo sapiens, UniProt P41145). The experiment in a line: Displacement of 3H-U69593 from human KOR expressed in HEK293 cells after 90 mins by micro beta scintillation counting analysis. It is filed as cell-based. To be noted: for pKi: read-out: Ki; for Ki: read-out: pKi (converted). In outline:
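Competition binding with 3H-U69593 at cloned human KOR expressed in HEK293 cells. Ki was derived from the curves; normalized data from three independent assays were pooled, mean ± SEM.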

For test [2], the target named is T1, Kappa-type opioid receptor. The experiment in a line: Displacement of 3H-U69593 from human KOR expressed in HEK293 cells at 50 uM after 90 mins by micro beta scintillation counting analysis. The class given is cell-based. In outline: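 Primary screen of 3H-U69593 binding at cloned human KOR in HEK293 cells, using a single compound concentration of 50 µM tested in quadruplicate. Percent inhibition of radioligand binding is reported.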
In general terms: Loss of bound radioactivity is the signal in a displacement assay; it reports binding, not function.

For test [3], the species on record is Homo sapiens. The experiment in a line: Ratio of Ki for KOR H291A mutant (unknown origin) to Ki for human KOR expressed in HEK293 cells. It is filed as cell-based.
For test [4], the species on record is Homo sapiens. The experiment in a line: Ratio of Ki for KOR I294A mutant (unknown origin) to Ki for human KOR expressed in HEK293 cells. The class given is cell-based.
For test [5], the target named is T1, Kappa-type opioid receptor. The experiment in a line: Antagonist activity at KOR (unknown origin) expressed in HTLA cells assessed as inhibition of Sal A-induced beta-arrestin recruitment preincubated for overnight followed by Sal-A addition at 30 mins post compound treatment measured after 20 mins by Bright-Glo luminescence assay. The class given is cell-based. In outline:
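HTLA cells transfected overnight, plated at 15,000 cells/well in DMEM with 1% dialyzed FBS on poly-L-Lys, rested ≥6 h. Test compounds added, then Sal A 30 nM 30 min later; overnight incubation. BrightGlo reagent 20 min at room temperature in the dark; luminescence read. Normalized data, mean ± SEM from at least 4 measurements.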
In general terms: Arrestin recruitment assays detect the binding of arrestin to an activated receptor.

Test [6] has as its target T1, Kappa-type opioid receptor. Briefly: Antagonist activity at human KOR expressed in HEK293T cells coexpressing Gi assessed as Gi-mediated inhibition of cAMP production incubated for 15 mins followed by Gs activator isoproterenol addition measured after 15 mins by luciferase reporter gene assay. It is filed as functional, cell-based. The conditions noted are these: HEK-293T. In outline:
(§1)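 HEK293T cells co-transfected with human KOR and GloSensor split-luciferase cAMP biosensor, plated 15,000 cells/well overnight. Loaded 1 h with 4 mM luciferin in 20 mM HEPES/HBSS pH 7.4. Compounds preincubated 15 min, Sal A 20 nM added for 15 min, then isoproterenol (200 nM final) to drive Gs; luminescence read 15 min later. Sal A shifts analysed by Schild analysis to give KB.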

Test [7] has as its target T1, Kappa-type opioid receptor. The experiment in a line: Antagonist activity at human KOR expressed in HEK293T cells coexpressing Gi assessed as inhibition of Sal A-induced Gi-mediated reduction of cAMP production incubated for 15 mins followed by Sal A addition for 15 mins and susequent addition of Gs activator isoproterenol measured after 15 mins by luciferase reporter gene assay. It is filed as functional, cell-based. In outline: as §1

The species named for test [8] is Homo sapiens. The experiment in a line: Ratio of Ki for KOR M142A mutant (unknown origin) to Ki for human KOR expressed in HEK293 cells. It is filed as cell-based.
Test [9] relates to Kappa-type opioid receptor (Homo sapiens), P41145 [M142A]. Briefly: Displacement of 3H-U69593 from KOR M142A mutant (unknown origin). In outline:
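Single-point KOR mutants were retested alongside wild-type receptor in ³H-U69593 competition binding. 12-point concentration-response from 100 µM to 10 nM, run in triplicate; Ki derived.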

The target of test [10] is T1, Kappa-type opioid receptor. The experiment in a line: Agonist activity at human KOR expressed in HEK293T cells coexpressing Gi assessed as Gi-mediated inhibition of cAMP production at 10 uM incubated for 15 mins followed by Gs activator isoproterenol addition measured after 15 mins by luciferase reporter gene assay relative to Sal-A. The class given is functional, cell-based. The conditions noted are these: HEK-293T. In outline: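 HEK293T cells co-transfected with human KOR and a split-luciferase GloSensor cAMP biosensor, plated overnight at 15,000 cells/well in DMEM + 1% dialyzed FBS. Loaded 1 h with 20 mM HEPES/1× HBSS pH 7.4 containing 4 mM luciferin. Drug added for 15 min, then isoproterenol (200 nM final, Gs activation via endogenous β2 receptors); luminescence read 15 min later.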

Chain of Kappa-type opioid receptor (Homo sapiens), P41145 [M142A] (P41145 whole entry M142A): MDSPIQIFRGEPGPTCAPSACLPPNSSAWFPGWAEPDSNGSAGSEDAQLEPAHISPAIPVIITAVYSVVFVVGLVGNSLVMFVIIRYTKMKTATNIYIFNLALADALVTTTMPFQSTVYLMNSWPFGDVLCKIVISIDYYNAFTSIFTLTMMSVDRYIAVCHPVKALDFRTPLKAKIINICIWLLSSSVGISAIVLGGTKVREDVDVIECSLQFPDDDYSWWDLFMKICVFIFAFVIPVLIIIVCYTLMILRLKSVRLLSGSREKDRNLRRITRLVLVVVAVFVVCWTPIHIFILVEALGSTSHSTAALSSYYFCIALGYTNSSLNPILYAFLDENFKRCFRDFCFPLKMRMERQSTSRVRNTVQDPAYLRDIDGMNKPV
T1 sequence (P41145 whole entry): as the sequence (P41145 whole entry M142A) above, with A142M counted along it

Take `Cc1nc(O)cc(C2CCN(Cc3ccc(C4CCCC4)s3)CC2)n1`: in test [1], the pKi was 5.09. Also, in test [2], the inhibition stood at 73.7%.
Regarding `CSc1ccc(CN(CCO)Cc2ccc(-c3ccn[nH]3)s2)cc1`, in test [1], the negative logarithm of the Ki (pKi) is 5.52. Moreover, the inhibition in [2] came out at 53%.
In the case of `O=C(NC[C@@H](c1ccco1)N1CCCC1)c1cc2ccccc2o1`, in test [1], the negative-log Ki (pKi) is 6.02 and the Ki was 912 nM. In addition, in test [2], the inhibition stood at 64%.
In the case of `NC(=O)c1cc(S(=O)(=O)NC2CCN(Cc3ccccc3)CC2)cs1`, the pKi in test [1] is 5.01. The same molecule displayed an inhibition in test [2] of 47.3%.
On to `CCN(Cc1csc(C)n1)C(C)c1cccc(O)c1` (centres undefined), for which, in test [1], the negative logarithm of the Ki (pKi) is 6.20 and the Ki is 562 nM. For the same molecule, the Ratio Ki in test [3] was greater than 10. Also, in [4], the Ratio Ki is greater than 10. In addition, the inhibition in test [2] was 74%.
As to `Oc1cccc(C(O)CNCc2ccc(Cl)cc2Cl)c1` (centres undefined), the values for the pKi in test [1] and in test [5] were 7.05 and 6.64, respectively. Moreover, the Ki in [1] is 83.2 nM. Moreover, in test [5], the negative logarithm of the IC50 (pIC50) was 5.96. Moreover, the inhibition result in test [5] was “Dose-dependent effect”; in test [7] (HEK-293T), “Dose-dependent effect”; in test [2], 97.9%. The figures for the Kb in [6] and in test [7] (read-out: pA2 (converted)) were 170 nM and 166 nM, respectively. In addition, the figures for the Ratio Ki in test [3], in [8] and in [4] were greater than 10, 10 and greater than 10, respectively.
On to `Cc1cc(S(=O)(=O)NCC(=O)NC2CCC2NC(C)C)ccc1F` (centres undefined), for which the pKi in test [1] is 5.21. In [2], the inhibition stood at 49.1%.
With `Oc1cccc(C(O)CNCc2c(Cl)cccc2Cl)c1` (centres undefined), in test [1], the negative-log Ki (pKi) is 5.59. In test [2], this molecule showed an inhibition of 80.1%.
Take `Oc1cccc(CNCc2cc3ccccc3[nH]2)c1`: in test [1], the pKi was 6.15 and the Ki is 676 nM. The inhibition in [2] came out at 82.4%.
As to `COc1ccc2oc(C(=O)NCC(c3ccco3)N3CCCC3)c(C)c2c1` (centres undefined), the negative-log Ki (pKi) in test [1] is 6.14. Also, in test [2], the inhibition was 74%.
For `Cc1ccc(C(CNC(=O)c2oc3ccccc3c2C)N2CCCC2)o1` (centres undefined), in test [1], the negative-log Ki (pKi) was 6.42 and the Ki was 363 nM. Besides, the inhibition entry in test [9] was “Active”. Further, the inhibition in test [10] lay in the range of 40 to 60%. In test [2], this molecule returned an inhibition of 69.1%.
As for `CC(CCc1ccc(O)cc1)NCCc1ccccc1` (centres undefined), the negative-log Ki (pKi) in test [1] is 5.18. Moreover, the inhibition in test [2] was 70.2%.
Consider `COC(=O)[C@@H]1C[C@H](OC(C)=O)C(=O)[C@H]2[C@@]1(C)CC[C@H]1C(=O)O[C@H](c3ccoc3)C[C@]21C`, for which the Ratio Ki in test [8] came out at 10.
In the case of `NC1CCc2cc(O)ccc2C1` (centres undefined), in test [1], the negative-log Ki (pKi) was 5.08. Besides, the inhibition in [2] stood at 48.6%.
Consider `Cc1cc2oc(C(=O)NCC(c3ccco3)N3CCCC3)c(C)c2cc1C` (centres undefined), for which the pKi in test [1] is 5.96. In addition, in [2], the inhibition came to 77.5%.
For `Cc1cccc(C(O)CNC(C)Cn2cc(Br)cn2)c1` (centres undefined), the pKi in [1] was 5.19. The same molecule gave an inhibition in test [2] of 49.8%.
On the same counts, the results for `Cc1ccc(-c2ccccc2CN2CC3CNCC3C2)o1` (centres undefined) are 5.52 and 60.7%.
As for `COc1ccc(CNCC(O)c2cccc(O)c2)cc1Br` (centres undefined), the pKi in test [1] is 6.64. Further, the Ratio Ki is greater than 10 in [3], 10 in test [8] and greater than 10 in test [4]. Further, in test [2], the inhibition was found to be 98.2%.
`Cc1ncsc1CN1CCCCC1CCc1cccc(O)c1` (centres undefined): the negative logarithm of the Ki (pKi) in test [1] was 6.46. In test [2], this molecule had an inhibition of 96.9%.
The like results for `Oc1ccc(CCC2CCCCN2Cc2ccc(Cl)o2)cc1` (centres undefined) were, in that order, 6.30 and 95.3%.
In the case of `c1ccc(CN2CCC(Nc3nc4ccccc4o3)C2)cc1` (centres undefined), the pKi in [1] is 5.59. Moreover, the inhibition in test [10] was 40 to 60%; in [2] it was 77.5%.
As to `CN(Cc1ccccc1NC(=O)NCc1ccoc1)C1CCCCC1`, the negative-log Ki (pKi) in test [1] is 5.64. In addition, in test [2], the inhibition was 76.5%.
On to `Cc1ccc(C(CNC(=O)c2oc3ccc(F)cc3c2C)N2CCCC2)o1` (centres undefined), for which, in [1], the pKi is 6.18 and the Ki was 646 nM. In test [9], the inhibition result is “Active”. Besides, in test [10], the inhibition was in the range of 40 to 60%. For the same molecule, the inhibition in test [2] was determined as 75.8%.
Turning to `Cc1c(C(=O)NCC(c2ccco2)N2CCCC2)oc2ccc(Cl)cc12` (centres undefined), in test [1], the pKi is 6.28. In addition, in test [9], the inhibition result was “Active”. Also, the inhibition was 40 to 60% in test [10] and 86.5% in test [2].
